According to paper PMC4772774 (Journal of medicinal chemistry, 2015):
pEC50, pKi: −log10 of the molar value. Where two headings read alike, the source gives them in different places.

Legend:
Plasma stability testing = format: in vitro ADME; conditions: in plasma after 30 min
δ-opioid receptor (DOR) [1] = target: T1, δ-opioid receptor (DOR) (Rattus norvegicus, UniProt P33533); experiment: Agonist stimulation of [35S]GTPγS binding, C6-DOR membranes; format: biochemical; conditions: dns: does not stimulate; for EC50 DOR: [35S]GTPγS binding, mean (S.E.M.), n=3; for % stimulation DOR: percent maximal stimulation relative to DPDPE at 10 µM
T1 sequence (P33533 whole entry): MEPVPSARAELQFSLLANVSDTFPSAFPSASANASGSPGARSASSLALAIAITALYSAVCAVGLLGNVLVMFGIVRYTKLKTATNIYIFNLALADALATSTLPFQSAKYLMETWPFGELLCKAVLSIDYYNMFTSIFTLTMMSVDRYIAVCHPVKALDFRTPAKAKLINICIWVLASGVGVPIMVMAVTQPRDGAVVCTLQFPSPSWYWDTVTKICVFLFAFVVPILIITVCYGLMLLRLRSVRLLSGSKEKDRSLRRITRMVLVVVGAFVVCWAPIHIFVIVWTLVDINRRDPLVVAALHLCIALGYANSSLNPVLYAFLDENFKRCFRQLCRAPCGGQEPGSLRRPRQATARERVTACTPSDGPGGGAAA
Summary of the method: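 C6 rat glioma cells stably expressing rat DOR; membranes (10–20 µg protein) incubated 1 h at 25°C in 50 mM Tris-HCl, 100 mM NaCl, 5 mM MgCl2, pH 7.4, with 0.1 nM [35S]GTPγS, 30 µM GDP and varying test compound.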

κ-opioid receptor (KOR) [2] = target: T2, κ-opioid receptor (KOR) (Homo sapiens, UniProt P41145); experiment: Agonist stimulation of [35S]GTPγS binding, CHO-KOR membranes; format: biochemical; conditions: for EC50 KOR: [35S]GTPγS binding, mean (S.E.M.), n=3 (footnote d: n=2), dns: does not stimulate
T2 sequence (P41145 whole entry): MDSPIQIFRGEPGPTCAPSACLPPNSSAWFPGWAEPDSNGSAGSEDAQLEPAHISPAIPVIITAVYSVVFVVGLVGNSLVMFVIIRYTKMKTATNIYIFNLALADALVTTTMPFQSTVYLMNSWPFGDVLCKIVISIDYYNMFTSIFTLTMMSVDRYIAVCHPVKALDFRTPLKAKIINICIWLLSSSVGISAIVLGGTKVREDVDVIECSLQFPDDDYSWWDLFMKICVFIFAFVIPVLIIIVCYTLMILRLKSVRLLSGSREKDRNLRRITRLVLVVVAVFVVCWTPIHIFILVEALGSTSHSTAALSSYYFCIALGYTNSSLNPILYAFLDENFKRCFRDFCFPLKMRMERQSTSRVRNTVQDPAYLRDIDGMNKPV

DOR = DOR (Rattus norvegicus, UniProt P33533); experiment: Antagonism of the DOR agonist DPDPE; format: biochemical
Sequence of DOR (P33533 whole entry): as the sequence (P33533 whole entry) above

C57BL/6 mice = experiment: Mouse warm water tail withdrawal; format: in vivo; conditions: 10 mg/kg ip
µ-opioid receptor (MOR) [3] = target: T3, µ-opioid receptor (MOR) (Rattus norvegicus, UniProt P33535); conditions: relative to DAMGO at 10 µM; previously published, ref [1]; cited from earlier work
T3 sequence (P33535 whole entry): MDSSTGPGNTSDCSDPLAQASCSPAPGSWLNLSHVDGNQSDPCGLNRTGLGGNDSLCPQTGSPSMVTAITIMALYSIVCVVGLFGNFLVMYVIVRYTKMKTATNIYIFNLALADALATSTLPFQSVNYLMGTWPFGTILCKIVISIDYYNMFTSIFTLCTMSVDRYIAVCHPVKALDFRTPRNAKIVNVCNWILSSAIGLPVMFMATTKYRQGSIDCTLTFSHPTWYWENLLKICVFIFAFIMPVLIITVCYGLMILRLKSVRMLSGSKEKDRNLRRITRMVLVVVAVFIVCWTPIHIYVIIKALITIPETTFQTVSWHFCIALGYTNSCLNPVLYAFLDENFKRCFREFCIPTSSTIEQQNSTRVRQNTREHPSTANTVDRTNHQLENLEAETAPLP

κ-opioid receptor (KOR) [4] = target: T2, κ-opioid receptor (KOR); conditions: [35S]GTPγS binding; dns: does not stimulate; previously published, ref [1]; cited from earlier work
µ-opioid receptor (MOR) [5] = target: T3, µ-opioid receptor (MOR); experiment: Agonist stimulation of [35S]GTPγS binding, C6-MOR membranes; format: biochemical; conditions: dns: does not stimulate
Summary of the method: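 C6 rat glioma cells stably expressing rat MOR were grown in DMEM/10% FBS. Membranes (10–20 µg protein) were incubated 1 h at 25 °C in 50 mM Tris-HCl, 100 mM NaCl, 5 mM MgCl2, pH 7.4, with 0.1 nM [35S]GTPγS, 30 µM GDP and varying compound concentrations. Samples were GF/C-filtered and scintillation-counted. Stimulation was expressed relative to 10 µM DAMGO.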

µ-opioid receptor (MOR) [6] = target: T3, µ-opioid receptor (MOR); experiment: [3H]diprenorphine competitive displacement binding, C6-MOR membranes
δ-opioid receptor (DOR) [7] = target: T1, δ-opioid receptor (DOR); conditions: [35S]GTPγS binding; dns: does not stimulate; previously published, ref [1]; cited from earlier work

Row | SMILES | EC50 DOR (δ-opioid receptor (DOR) [1]) | % stimulation DOR (δ-opioid receptor (DOR) [1]) | EC50 KOR (κ-opioid receptor (KOR) [2]) | also measured
1 | CC(=O)N1CC[C@@H](NC(=O)[C@@H](N)Cc2c(C)cc(O)cc2C)c2cc(Cc3cccc4ccccc34)ccc21 [14d, (S)-N-((R)-1-Acetyl-6-(naphthalen-1-ylmethyl)-1,2,3,4-tetrahydroquinolin-4-yl)-2-amino-3-(4-hydroxy-2,6-dimethylphenyl)propanamide] | dns | dns | dns ^d | plasma stability (Plasma stability testing): fully stable; Kb (DOR): 27.5 nM
2 | CC(=O)N1CC[C@@H](NC(=O)[C@@H](N)Cc2c(C)cc(O)cc2C)c2cc(CC3CCc4ccccc43)ccc21 (mixture of isomers) [14g, (S)-N-((R)-1-Acetyl-6-(((R/S)-2,3-dihydro-1H–inden-1-yl)methyl)-1,2,3,4-tetrahydroquinolin-4-yl)-2-amino-3-(4-hydroxy-2,6-dimethylphenyl)propanamide] | dns | dns |  | pEC50 (κ-opioid receptor (KOR) [2]): < 6.00
3 | Cc1cc(O)cc(C)c1C[C@H](N)C(=O)N[C@@H]1CCCc2ccc(Cc3ccc4ccccc4c3)cc21 [14o, (S)-2-Amino-3-(4-hydroxy-2,6-dimethylphenyl)-N-((R)-7-(naphthalen-2-ylmethyl)-1,2,3,4-tetrahydronaphthalen-1-yl)propanamide] | dns | dns | dns | 
4 | CC(=O)N1CC[C@@H](NC(=O)[C@@H](N)Cc2c(C)cc(O)cc2C)c2cc(CC3CCCCC3)ccc21 [14c, (S)-N-((R)-1-Acetyl-6-(cyclohexylmethyl)-1,2,3,4-tetrahydroquinolin-4-yl)-2-amino-3-(4-hydroxy-2,6-dimethylphenyl)propanamide] |  | 26 (5) % |  | 
5 | CC(=O)N1CC[C@@H](NC(=O)[C@@H](N)Cc2c(C)cc(O)cc2C)c2cc(Cc3ccc4ccccc4c3)ccc21 [14a, (S)-N-((R)-1-Acetyl-6-(naphthalen-2-ylmethyl)-1,2,3,4-tetrahydroquinolin-4-yl)-2-amino-3-(4-hydroxy-2,6-dimethylphenyl)propanamide] | dns | dns | dns ^d | plasma stability (Plasma stability testing): fully stable; Kb (DOR): 1.98 nM; duration of maximal antinociception (C57BL/6 mice; mouse WWTW time course): approximately 200 min; duration of action compared to 14i (C57BL/6 mice; mouse WWTW, relative to original lead 14i): greater than 3 times
6 | Cc1cc(O)cc(C)c1C[C@H](N)C(=O)N[C@@H]1CCNc2ccc(CC3CCCCC3)cc21 [14b, (S)-2-Amino-N-((R)-6-(cyclohexylmethyl)-1,2,3,4-tetrahydroquinolin-4-yl)-3-(4-hydroxy-2,6-dimethylphenyl)propanamide] | dns | dns |  | 
7 | Cc1cc(O)cc(C)c1C[C@H](N)C(=O)N[C@@H]1CCCc2ccc(Cc3cccc4ccccc34)cc21 [14p, (S)-2-Amino-3-(4-hydroxy-2,6-dimethylphenyl)-N-((R)-7-(naphthalen-1-ylmethyl)-1,2,3,4-tetrahydronaphthalen-1-yl)propanamide] | dns | dns | dns ^d | 
8 | Cc1cc(O)cc(C)c1C[C@H](N)C(=O)N[C@@H]1CCNc2ccc(CC3CCc4ccccc43)cc21 (mixture of isomers) [14h, (S)-2-Amino-N-((R)-6-(((R/S)-2,3-dihydro-1H–inden-1-yl)methyl)-1,2,3,4-tetrahydroquinolin-4-yl)-3-(4-hydroxy-2,6-dimethylphenyl)propanamide] | dns | dns |  | 
9 | Cc1cc(O)cc(C)c1C[C@H](N)C(=O)N[C@@H]1CCNc2ccc(Cc3cccc4ccccc34)cc21 [14k, (S)-2-Amino-3-(4-hydroxy-2,6-dimethylphenyl)-N-((R)-6-(naphthalen-1-ylmethyl)-1,2,3,4-tetrahydroquinolin-4-yl)propanamide] |  |  |  | % stimulation MOR (µ-opioid receptor (MOR) [3]): 93 (5) %; EC50 KOR (κ-opioid receptor (KOR) [4]): dns
10 | Cc1cc(O)cc(C)c1C[C@H](N)C(=O)N[C@@H]1CCCc2ccc(CC3CCCCC3)cc21 [14n, (S)-2-Amino-N-((R)-7-(cyclohexylmethyl)-1,2,3,4-tetrahydronaphthalen-1-yl)-3-(4-hydroxy-2,6-dimethylphenyl)propanamide] | dns | dns |  | EC50 MOR (µ-opioid receptor (MOR) [5]; [35S]GTPγS binding, mean (S.E.M.), n=3): dns; % stimulation MOR (µ-opioid receptor (MOR) [5]; percent maximal stimulation relative to DAMGO at 10 µM): dns; pKi (µ-opioid receptor (MOR) [6]): 9.92
11 | CC(=O)N1CC[C@@H](NC(=O)[C@@H](N)Cc2c(C)cc(O)cc2C)c2cc(CC3Cc4ccccc4C3)ccc21 [14f, (S)-N-((R)-1-Acetyl-6-((2,3-dihydro-1H–inden-2-yl)methyl)-1,2,3,4-tetrahydroquinolin-4-yl)-2-amino-3-(4-hydroxy-2,6-dimethylphenyl)propanamide] | dns | dns |  | 
12 | Cc1cc(O)cc(C)c1C[C@H](N)C(=O)N[C@@H]1CCCc2ccc(Cc3ccccc3)cc21 [14m, (S)-2-Amino-N-((R)-7-benzyl-1,2,3,4-tetrahydronaphthalen-1-yl)-3-(4-hydroxy-2,6-dimethylphenyl) propanamide] | dns | dns | dns | 
13 | Cc1cc(O)cc(C)c1C[C@H](N)C(=O)N[C@@H]1CCNc2ccc(CC3Cc4ccccc4C3)cc21 [14l, (S)-2-Amino-N-((R)-6-((2,3-dihydro-1H–inden-2-yl)methyl)-1,2,3,4-tetrahydroquinolin-4-yl)-3-(4-hydroxy-2,6-dimethylphenyl)propanamide] |  |  |  | % stimulation MOR (µ-opioid receptor (MOR) [3]): 86 (1) %
14 | Cc1cc(O)cc(C)c1C[C@H](N)C(=O)N[C@@H]1CCNc2ccc(Cc3ccc4ccccc4c3)cc21 [14j, (S)-2-Amino-3-(4-hydroxy-2,6-dimethylphenyl)-N-((R)-6-(naphthalen-2-ylmethyl)-1,2,3,4-tetrahydroquinolin-4-yl)propanamide] |  |  |  | % stimulation MOR (µ-opioid receptor (MOR) [3]): 96 (3) %; EC50 DOR (δ-opioid receptor (DOR) [7]): dns; EC50 KOR (κ-opioid receptor (KOR) [4]): dns
15 | CC(=O)N1CC[C@@H](NC(=O)[C@@H](N)Cc2c(C)cc(O)cc2C)c2cc(Cc3ccccc3)ccc21 [14e, (S)-N-((R)-1-Acetyl-6-benzyl-1,2,3,4-tetrahydroquinolin-4-yl)-2-amino-3-(4-hydroxy-2,6-dimethylphenyl)propanamide] |  | 26 (3) % |  | 
